The nature of data set [1]: Drug level in human liver S9 fraction treated with BILR402 at 10 uM by LC-MS/MS analysis in presence of NADPH. The format is ADME, subcellular. To be noted: s9, 10 µM. The procedure, abridged:
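BILR 402 (10 μM final) was incubated with human liver S9 or cytosol (1 mg/mL protein) in 0.05 M potassium phosphate pH 7.4 at 37 °C. Runs were done with or without 2.5 mM NADPH. Samples at 10, 20, 30 and 60 min were quenched in nevirapine/acetonitrile, filtered and analysed by LC-MS/MS; duplicate.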

The nature of data set [2]: Drug excretion in rat feces assessed as metabolite level. The format is ADME, tissue-based.
The subject of data set [3] is Liver microsome. The data set can be described thus: Drug level in human liver microsomes treated with BILR402 at 1 uM by LC-MS/MS analysis in presence of CYP2C19 inhibitor ticlopidine. The format is ADME. In short, it runs like this:
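BILR 402 (1 μM) was incubated with human liver microsomes (0.05 mg/mL) for 30 min with NADPH, with or without ticlopidine 20 μM final as CYP2C19 inhibitor. BILR 402 depletion and BILR 355 formation were measured by LC-MS/MS.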

Data set [4] has as its system Liver microsome. The data set can be described thus: Drug metabolism in human liver microsomes assessed as BILR402 metabolite formation at 5 uM by LC-MS/MS analysis. The format is ADME. The procedure, abridged:
(§1)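 Pooled human liver microsomes, cytosol or S9 (1 mg/mL) were incubated with BILR 355 (5 μM final) in 0.05 M potassium phosphate pH 7.4 at 37 °C for 60 min. Microsomes and S9 received 2.5 mM NADPH.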
A general note: Liver microsomes are a subcellular fraction often used to study metabolism.

Data set [5] has as its target T1, Cytochrome P450 3A4 (Homo sapiens, UniProt P08684). The data set can be described thus: Activity at recombinant CYP3A4 (unknown origin) expressed in baculovirus-infected insect cells treated with 10 uM BILR402 assessed as enzyme-mediated compound formation at 10 uM after 4 mins by LC-MS/MS analysis in presence of NADPH.
A short description of data set [6]: Drug excretion in rat feces assessed as unchanged drug level. Particulars: read-out: Drug excretion. The format is ADME, tissue-based.
In data set [7] the test system is Liver cytosol. Description: Drug metabolism in human liver cytosol assessed as BILR402 metabolite formation at 5 uM by LC-MS/MS analysis. The format is ADME, tissue-based. The procedure, abridged:
as §1

The nature of data set [8]: Drug metabolism in human liver S9 fraction assessed as BILR516 disproportionate human metabolite formation at 5 uM after 60 mins by LC-MS/MS analysis. To be noted: s9, 1 h. The format is ADME, subcellular. The procedure, abridged:
as §1

Data set [9] is described as follows: Drug excretion in mouse feces assessed as metabolite level. It counts as ADME, tissue-based.
The test system of data set [10] is Liver cytosol. The data set can be described thus: Drug metabolism in human liver cytosol assessed as BILR516 disproportionate human metabolite formation at 5 uM after 60 mins by LC-MS/MS analysis. It counts as ADME, tissue-based. To be noted: 1 h. The procedure, abridged:
as §1

Data set [11] can be described thus: Drug excretion in dog feces assessed as metabolite level. The format is ADME, tissue-based, Canis lupus familiaris.
The subject of data set [12] is Liver microsome. The data set can be described thus: Drug metabolism in human liver microsomes assessed as BILR516 disproportionate human metabolite formation at 5 uM after 60 mins by LC-MS/MS analysis. It counts as ADME. To be noted: 1 h. The procedure, abridged:
as §1

Data set [13] is described as follows: Drug excretion in mouse feces assessed as unchanged drug level. It counts as ADME, tissue-based. To be noted: read-out: Drug excretion.
Data set [14] is described as follows: Drug excretion in dog feces assessed as unchanged drug level. It counts as ADME, tissue-based, Canis lupus familiaris. Particulars: read-out: Drug excretion.
The nature of data set [15]: Drug metabolism in human liver S9 fraction assessed as BILR402 metabolite formation at 5 uM by LC-MS/MS analysis. The format is ADME, subcellular. To be noted: s9, 5 µM. In short, it runs like this:
as §1

Data set [16] deals with T1, Cytochrome P450 3A4. The data set can be described thus: Activity at recombinant CYP3A4 (unknown origin) expressed in baculovirus-infected insect cells treated with 1 uM BILR402 assessed as enzyme-mediated compound formation after 4 mins by LC-MS/MS analysis in presence of NADPH. The format is ADME. In short, it runs like this: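 rCYP3A4 (5 pmol/mL) incubated with BILR 402 at 1 or 10 μM in 0.1 M potassium phosphate/5 mM MgCl2, pH 7.4, with NADPH at 37 °C. Remaining BILR 402 and BILR 355 formed were read at 4 min by LC-MS/MS against a labelled internal standard.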

Substrate in data set [17]: CCN1c2ncc(CCOc3ccnc4ccccc34)cc2C(=O)N(C)c2cccnc21
Description: Drug metabolism in human liver cytosol assessed as aldehyde-oxidase-mediated BILR516 metabolite formation after 10 mins by Eadie-Hofstee plot analysis. It counts as ADME, tissue-based. In short, it runs like this:
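Human liver cytosol (0.1 mg/mL) was incubated with BILR 402 at 12 concentrations, 0.061–125 μM, for 10 min at 37 °C in 0.05 M potassium phosphate pH 7.4 without NADPH, within the linear range for protein and time. […] Apparent Km and Vmax were derived from the kinetic data.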

A word on the Km: it is the substrate concentration at which the rate is half of its maximum. The term Vmax denotes the top rate of the reaction or transport when substrate is in excess.

T1 sequence (P08684 whole entry): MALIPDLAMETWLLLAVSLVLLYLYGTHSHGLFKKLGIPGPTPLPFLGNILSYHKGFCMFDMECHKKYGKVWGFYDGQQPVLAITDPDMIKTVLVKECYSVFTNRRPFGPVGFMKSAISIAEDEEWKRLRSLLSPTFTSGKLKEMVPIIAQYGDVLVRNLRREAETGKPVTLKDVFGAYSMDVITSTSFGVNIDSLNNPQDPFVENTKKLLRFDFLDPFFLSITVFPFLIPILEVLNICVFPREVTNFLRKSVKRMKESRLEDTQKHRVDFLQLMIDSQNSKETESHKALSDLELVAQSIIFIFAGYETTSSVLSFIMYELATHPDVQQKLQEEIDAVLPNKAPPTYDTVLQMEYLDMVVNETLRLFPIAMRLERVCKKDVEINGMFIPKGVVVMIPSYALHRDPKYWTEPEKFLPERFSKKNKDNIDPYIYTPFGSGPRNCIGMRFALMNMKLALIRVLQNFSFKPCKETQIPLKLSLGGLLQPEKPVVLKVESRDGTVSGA

Take `CCN1c2ncc(CCOc3cc(=O)[nH]c4ccccc34)cc2C(=O)N(C)c2cccnc21`: the Drug metabolism entry in data set [1] is “metabolite_detected”.
Regarding `CCN1c2ncc(CCOc3cc[n+]([O-])c4ccccc34)cc2C(=O)N(C)c2cccnc21` [BILR 355], the Drug excretion in data set [2], in data set [9] and in data set [11] was 72.5% throughout. The Drug metabolism entry in the data set on Liver microsome [3] was “metabolite_detected”; in the data set with Liver microsome [4], “metabolite_not_detected”; on Cytochrome P450 3A4 [5], 0.9 µM; in the data set with Liver cytosol [7] it was “metabolite_not_detected”; in data set [8], “metabolite_not_detected”; in the data set with Liver cytosol [10], “metabolite_not_detected”. In addition, the Drug metabolism result is “metabolite_not_detected” with Liver microsome [12], “metabolite_not_detected” in [15] and 0.15 µM on Cytochrome P450 3A4 [16]. In addition, the dose excreted in [6], in data set [13] and in data set [14] was 0% throughout.

B1: Aldehyde oxidase (Homo sapiens) (protein)
chain: MDRASELLFYVNGRKVIEKNVDPETMLLPYLRKKLRLTGTKYGCGGGGCGACTVMISRYNPITKRIRHHPANACLIPICSLYGAAVTTVEGIGSTHTRIHPVQERIAKCHGTQCGFCTPGMVMSIYTLLRNHPEPTLDQLTDALGGNLCRCTGYRPIIDACKTFCKTSGCCQSKENGVCCLDQGINGLPEFEEGSKTSPKLFAEEEFLPLDPTQELIFPPELMIMAEKQSQRTRVFGSERMMWFSPVTLKELLEFKFKYPQAPVIMGNTSVGPEVKFKGVFHPVIISPDRIEELSVVNHAYNGLTLGAGLSLAQVKDILADVVQKLPEEKTQMYHALLKHLGTLAGSQIRNMASLGGHIISRHPDSDLNPILAVGNCTLNLLSKEGKRQIPLNEQFLSKCPNADLKPQEILVSVNIPYSRKWEFVSAFRQAQRQENALAIVNSGMRVFFGEGDGIIRELCISYGGVGPATICAKNSCQKLIGRHWNEQMLDIACRLILNEVSLLGSAPGGKVEFKRTLIISFLFKFYLEVSQILKKMDPVHYPSLADKYESALEDLHSKHHCSTLKYQNIGPKQHPEDPIGHPIMHLSGVKHATGEAIYCDDMPLVDQELFLTFVTSSRAHAKIVSIDLSEALSMPGVVDIMTAEHLSDVNSFCFFTEAEKFLATDKVFCVGQLVCAVLADSEVQAKRAAKRVKIVYQDLEPLILTIEESIQHNSSFKPERKLEYGNVDEAFKVVDQILEGEIHMGGQEHFYMETQSMLVVPKGEDQEMDVYVSTQFPKYIQDIVASTLKLPANKVMCHVRRVGGAFGGKVLKTGIIAAVTAFAANKHGRAVRCVLERGEDMLITGGRHPYLGKYKAGFMNDGRILALDMEHYSNAGASLDESLFVIEMGLLKMDNAYKFPNLRCRGWACRTNLPSNTAFRGFGFPQAALITESCITEVAAKCGLSPEKVRIINMYKEIDQTPYKQEINAKNLIQCWRECMAMSSYSLRKVAVEKFNAENYWKKKGLAMVPLKFPVGLGSRAAGQAAALVHIYLDGSVLVTHGGIEMGQGVHTKMIQVVSRELRMPMSNVHLRGTSTETVPNANISGGSVVADLNGLAVKDACQTLLKRLEPIISKNPKGTWKDWAQTAFDESINLSAVGYFRGYESDMNWEKGEGQPFEYFVYGAACSEVEIDCLTGDHKNIRTDIVMDVGCSINPAIDIGQIEGAFIQGMGLYTIEELNYSPQGILHTRGPDQYKIPAICDMPTELHIALLPPSQNSNTLYSSKGLGESGVFLGCSVFFAIHDAVSAARQERGLHGPLTLNSPLTPEKIRMACEDKFTKMIPRDEPGSYVPWNVPI
With B1, in [17], the Km amounted to 0.772 µM and the Vmax is 0.000337 µmol/min.
